Test results taken from article PMC6008213 (Biochemistry, 2018).
Positions count from the first letter of the chain named.

Tests used:
[1] = target: T1, human TG2 (Homo sapiens, UniProt P21980); assay: TG2 deamidation activity assay; format: biochemical; settings: for kinh/Ki (bimolecular rate constant for TG2 oxidation): deamidation activity assay, 50 mM Tris, 1 mM EDTA, TG2 10 μM
T1 sequence (P21980 1-687): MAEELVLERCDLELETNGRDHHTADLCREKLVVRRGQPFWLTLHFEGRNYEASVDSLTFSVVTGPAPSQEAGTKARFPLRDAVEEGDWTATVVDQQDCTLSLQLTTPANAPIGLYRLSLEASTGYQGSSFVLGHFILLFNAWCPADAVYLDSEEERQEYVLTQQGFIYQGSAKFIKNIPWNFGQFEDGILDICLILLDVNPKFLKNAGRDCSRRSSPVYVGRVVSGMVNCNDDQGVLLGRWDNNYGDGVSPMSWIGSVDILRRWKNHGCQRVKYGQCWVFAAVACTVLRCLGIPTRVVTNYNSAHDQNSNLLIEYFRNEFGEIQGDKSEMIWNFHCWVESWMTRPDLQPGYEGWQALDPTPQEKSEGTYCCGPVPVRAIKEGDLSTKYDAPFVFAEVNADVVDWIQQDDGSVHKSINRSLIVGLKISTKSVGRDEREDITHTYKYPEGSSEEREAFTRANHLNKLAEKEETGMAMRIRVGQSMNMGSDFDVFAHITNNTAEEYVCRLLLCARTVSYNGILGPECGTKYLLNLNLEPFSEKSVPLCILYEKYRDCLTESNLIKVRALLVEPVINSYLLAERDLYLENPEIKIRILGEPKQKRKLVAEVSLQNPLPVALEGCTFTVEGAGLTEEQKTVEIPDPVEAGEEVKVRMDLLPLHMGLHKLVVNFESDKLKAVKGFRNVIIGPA
Method in brief: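 Human TG2 was expressed in and purified from E. coli and held at 10 μM in 50 mM Tris, 1 mM EDTA, pH 7.6, 22 °C, with disulfide oxidant. Aliquots taken at 2.5–120 min were diluted 10-fold into assay buffer. Deamidation activity was read relative to oxidant-free enzyme, in three technical replicates. Single-exponential fits gave k′. kinh/Ki came from the slope of k′ versus [I0], and Ki from fitting k′ versus [I0].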

[2] = target: T1, human TG2; assay: TG2 transamidation activity assay; format: biochemical
Method in brief: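 Transamidation was measured with TG2 immobilized on fibronectin, in 50 mM Tris, 1 mM EDTA, pH 7.6, 22 °C. After timed exposure to oxidant, activity was read relative to untreated enzyme. Single-exponential fits gave k′. Ki and kinh/Ki came from the dependence of k′ on inhibitor concentration.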

[3] = target: T2, C230S mutant of human TG2 (Homo sapiens, UniProt P21980, C230S); assay: Deamidation activity of the C230S mutant of TG2 after cystamine treatment; format: biochemical; settings: 10-fold molar excess of cystamine, 30 min; pH 7.6, 22 °C
T2 sequence (P21980 1-687 C230S): T1 sequence (P21980 1-687) with C230S

[4] = target: TG2; settings: reported value; cited from earlier work

For `N[C@@H](CSSC[C@H](N)C(=O)O)C(=O)O` [cystine], the “kinh/Ki (bimolecular rate constant for TG2 oxidation)” value ([1]; pH 7.6, 22 °C) was 4.83 M⁻¹ s⁻¹.

With `NCCSSCCN` [cystamine] the Ki [2] was greater than 100 µM, the “kinh/Ki (bimolecular rate constant for TG2 oxidation)” value ([2]; transamidation activity assay, 50 mM Tris, 1 mM EDTA, pH 7.6, 22 °C (disulfiram: TG2 50 nM, disulfiram 10 μM, 2.5% DMSO)) was 28.3 M⁻¹ s⁻¹ and the Ki [1] was greater than 600 µM. For the same molecule, the “inactivation of WT TG2 (deamidation activity)” value ([1]; 10-fold molar excess of cystamine, 30 min, pH 7.6, 22 °C) was “completely inactivated”, the “kinh/Ki (bimolecular rate constant for TG2 oxidation)” value ([1]; pH 7.6, 22 °C) was 20 M⁻¹ s⁻¹ and the “retained deamidation activity of C230S mutant” value [3] was greater than 85%.

For `O=C(NC[C@@H]1CC(Br)=NO1)[C@@H]1CCCN1C(=O)OCc1cnc2ccccc2c1` [ERW1041E], the kinh/Ki [4] is given as 267 M⁻¹ s⁻¹.
